Test results from article PMC3215888 (Cancer Chemotherapy and Pharmacology, 2011).
pIC50: −log10 of the molar value. Where two headings read alike, the source gives them in different places.

How the values were obtained:
[1] = system: TC-32 Ewing sarcoma cell line; assay: DIMSCAN in vitro testing, 96 h; assay type: cell-based; details: for pIC50: Homo sapiens, TC-32, 96 h
Procedure, shortened: (§1)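 Neuroblastoma and Ewing sarcoma lines, STR-verified and maintained as in the originators' reports. Exposed for 96 h to test compound (DMSO stock diluted in medium) at 1 nM–10 μM. Viable cells quantified by fluorescein diacetate fluorescence with DIMSCAN digital image microscopy. Absolute IC50 = concentration giving 50% growth inhibition vs controls. Relative IC50 = concentration giving 50% of the maximum inhibitory effect.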

[2] = system: CHLA-32 Ewing sarcoma cell line; assay: DIMSCAN in vitro testing, 96 h; assay type: cell-based; details: for pIC50: 96 h
Procedure, shortened: as §1

[3] = system: NB-EBc1 neuroblastoma cell line; assay: DIMSCAN in vitro testing, 96 h; assay type: cell-based; details: for pIC50: Neuroblastoma cell, 96 h
Procedure, shortened: as §1

[4] = system: SMS-LHN neuroblastoma cell line; assay: DIMSCAN in vitro testing, 96 h; assay type: cell-based; details: for pIC50: Neuroblastoma cell, 96 h
Procedure, shortened: as §1

[5] = system: Ewing sarcoma (n = 11) and neuroblastoma (n = 17) cell lines; assay: DIMSCAN in vitro testing, 96 h, whole extended panel; assay type: cell-based
neuroblastoma cell lines = assay: DIMSCAN in vitro testing, 96 h, neuroblastoma panel; assay type: cell-based
Procedure, shortened: as §1

[6] = system: Rh65 ALV Rhabdomyosarcoma xenograft; assay type: in vivo, mice
Procedure, shortened: (§2)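 Female CB17 scid mice bearing subcutaneous tumors, 10 per group. Dosed by oral gavage twice daily, 5 days weekly for 6 weeks, at 20.8, 10.4, 5.2 or 2.6 mg/kg, in 10% 2-hydroxypropyl-β-cyclodextrin/1% sodium bicarbonate. Event = quadrupled tumor volume; EFS by Kaplan–Meier, exact log-rank test. Per-mouse scores PD/SD/PR (≥50% regression)/CR (<0.10 cm3)/MCR; group median reported. PR, CR and MCR count as objective responses.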

[7] = system: NB-EBc1 Neuroblastoma xenograft; assay type: in vivo, mice
Procedure, shortened: as §2

[8] = system: ALL-2 ALL B-precursor xenograft; assay: ALL xenograft; assay type: in vivo, mice
Procedure, shortened: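 Female NOD/scid mice inoculated intravenously with leukemia cells, 8 per group. Test compound suspended in 10% 2-hydroxypropyl-β-cyclodextrin/1% sodium bicarbonate in water. Given by oral gavage twice daily, 5 days weekly for 3 weeks, at 20.8, 10.4, 5.2 or 2.6 mg/kg. Blood %hCD45 of leukocytes tracked; event = hCD45 reaching 25%. EFS by Kaplan–Meier, exact log-rank vs controls. Median group response from individual scores.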

[9] = Plasma pharmacokinetics after a single oral dose, LC/MS/MS; assay type: in vivo, non-tumored scid mice; details: scid, mouse
Toxicity = assay type: in vivo, mice; details: leukemia models at the MTD
Procedure, shortened: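 Deaths counted in control and treated arms of the xenograft efficacy studies (10 mice per solid tumor group, 8 per ALL group). A group would be excluded from analysis if mortality exceeded 25%.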

Aurora kinase A = details: cited from earlier work
[10] = patients, 50 mg BID for 7 days; cited from earlier work

COc1cc(Nc2ncc3c(n2)-c2ccc(Cl)cc2C(c2c(F)cccc2OC)=NC3)ccc1C(=O)O [MLN8237]
pIC50 ([1]; read-out: Absolute IC50): 7.41
pIC50 ([1]; read-out: Relative IC50): 7.47
Ymin ([1]; TC-32, minimum T/C): 6.5%
pIC50 ([2]; read-out: Absolute IC50): 6.87
pIC50 ([2]; read-out: Relative IC50): 7.04
Ymin ([2]; CHLA-32, minimum T/C): 13.1%
Ymin ([3]; NB-EBc1, minimum T/C): 3.6%
pIC50 ([3]; read-out: Absolute IC50): 7.30
pIC50 ([3]; read-out: Relative IC50): 7.31
pIC50 ([4]; read-out: Absolute IC50): 7.49
pIC50 ([4]; read-out: Relative IC50): 7.70
Ymin ([4]; SMS-LHN, minimum T/C): 25.1%
Ymin, maximum ([5]; maximum of 28 cell lines): 48.1%
Ymin, median ([5]; median of 28 cell lines): 10.9%
Ymin, minimum ([5]; minimum of 28 cell lines): 0.5%
pIC50 ([5]; read-out: Absolute IC50, maximum): 5.00
pIC50 ([5]; read-out: Absolute IC50, median): 7.43
pIC50 ([5]; read-out: Absolute IC50, minimum): 8.00
pIC50 ([5]; read-out: Relative IC50, maximum): 5.00
pIC50 ([5]; read-out: Relative IC50, median): 7.49
pIC50 ([5]; read-out: Relative IC50, minimum): 8.05
pIC50 (neuroblastoma cell lines; Neuroblastoma cell, read-out: relative IC50 values, neuroblastoma panel): 7.64
median Ymin, neuroblastoma cell lines (neuroblastoma cell lines; median of neuroblastoma panel): 10.4%
EFS T/C ([6]; 2.6 mg/kg): 2.1
EFS activity ([6]; 2.6 mg/kg): Int
Estimate of median time to event ([6]; 2.6 mg/kg): 22.9 days
Median group response ([6]; 2.6 mg/kg): PD2 (if the TGD value >1.5, the mouse was considered PD2)
Response activity ([6]; 2.6 mg/kg): Int
Tumor volume T/C ([6]; 2.6 mg/kg): 0.31
Median RTV/hCD45 at end of study ([6]; 2.6 mg/kg): >4
EFS T/C ([6]; 5.2 mg/kg): 3.7
EFS activity ([6]; 5.2 mg/kg): Int
Estimate of median time to event ([6]; 5.2 mg/kg): 39.3 days
Median group response ([6]; 5.2 mg/kg): PD2 (if the TGD value >1.5, the mouse was considered PD2)
Response activity ([6]; 5.2 mg/kg): Int
Tumor volume T/C ([6]; 5.2 mg/kg): 0.19
Median RTV/hCD45 at end of study ([6]; 5.2 mg/kg): >4
EFS T/C ([6]; 10.4 mg/kg): >3.9
EFS activity ([6]; 10.4 mg/kg): Int
Median group response ([6]; 10.4 mg/kg): PD2 (if the TGD value >1.5, the mouse was considered PD2)
Response activity ([6]; 10.4 mg/kg): Int
Tumor volume T/C ([6]; 10.4 mg/kg): 0.11
Median RTV/hCD45 at end of study ([6]; 10.4 mg/kg): 3.2
EFS T/C ([6]; 20.8 mg/kg): >3.9
EFS activity ([6]; 20.8 mg/kg): High
Median group response ([6]; 20.8 mg/kg): MCR
Response activity ([6]; 20.8 mg/kg): High
Tumor volume T/C ([6]; 20.8 mg/kg): 0.01
Median RTV/hCD45 at end of study ([6]; 20.8 mg/kg): 0.0
EFS T/C ([7]; 2.6 mg/kg): 1.7
EFS activity ([7]; 2.6 mg/kg): Low
Estimate of median time to event ([7]; 2.6 mg/kg): 9.6 days
Median group response ([7]; 2.6 mg/kg): PD2 (if the TGD value >1.5, the mouse was considered PD2)
Response activity ([7]; 2.6 mg/kg): Int
Tumor volume T/C ([7]; 2.6 mg/kg): 0.57
Median RTV/hCD45 at end of study ([7]; 2.6 mg/kg): >4
EFS T/C ([7]; 5.2 mg/kg): 2.0
EFS activity ([7]; 5.2 mg/kg): Low
Estimate of median time to event ([7]; 5.2 mg/kg): 11.3 days
Median group response ([7]; 5.2 mg/kg): PD2 (if the TGD value >1.5, the mouse was considered PD2)
Response activity ([7]; 5.2 mg/kg): Int
Tumor volume T/C ([7]; 5.2 mg/kg): 0.44
Median RTV/hCD45 at end of study ([7]; 5.2 mg/kg): >4
EFS T/C ([7]; 10.4 mg/kg): 3.1
EFS activity ([7]; 10.4 mg/kg): Int
Estimate of median time to event ([7]; 10.4 mg/kg): 17.9 days
Median group response ([7]; 10.4 mg/kg): PD2 (if the TGD value >1.5, the mouse was considered PD2)
Response activity ([7]; 10.4 mg/kg): Int
Tumor volume T/C ([7]; 10.4 mg/kg): 0.22
Median RTV/hCD45 at end of study ([7]; 10.4 mg/kg): >4
EFS T/C ([7]; 20.8 mg/kg): >7.2
EFS activity ([7]; 20.8 mg/kg): High
Median group response ([7]; 20.8 mg/kg): MCR
Response activity ([7]; 20.8 mg/kg): High
Tumor volume T/C ([7]; 20.8 mg/kg): 0.15
Median RTV/hCD45 at end of study ([7]; 20.8 mg/kg): 0.3
EFS T/C ([8]; 2.6 mg/kg): 2.3
EFS activity ([8]; 2.6 mg/kg): Int
Estimate of median time to event ([8]; 2.6 mg/kg): 25.2 days
Median group response ([8]; 2.6 mg/kg): PD2 (if the TGD value >1.5, the mouse was considered PD2)
Response activity ([8]; 2.6 mg/kg): Int
Median RTV/hCD45 at end of study ([8]; 2.6 mg/kg): >25%
EFS T/C ([8]; 5.2 mg/kg): >3.8
EFS activity ([8]; 5.2 mg/kg): Int
Response activity ([8]; 5.2 mg/kg): High
Median RTV/hCD45 at end of study ([8]; 5.2 mg/kg): >25%
EFS T/C ([8]; 10.4 mg/kg): >3.8
EFS activity ([8]; 10.4 mg/kg): Int
Response activity ([8]; 10.4 mg/kg): High
Median RTV/hCD45 at end of study ([8]; 10.4 mg/kg): 3.1%
EFS T/C ([8]; 20.8 mg/kg): >3.8
EFS activity ([8]; 20.8 mg/kg): High
Median group response ([8]; 20.8 mg/kg): MCR
Response activity ([8]; 20.8 mg/kg): High
Median RTV/hCD45 at end of study ([8]; 20.8 mg/kg): 0.3%
concentration at 12 h ([9]; oral, 10 mg/kg): 1200 nM
concentration at 12 h ([9]; oral, 10.4 mg/kg): 1200 nM
AUC(0-t) ([9]; po, 10 mg/kg): 39 µM·h
Cmax ([9]; po, 10 mg/kg, C max, single oral 10 mg/kg, mice): 15800 nM
AUC(0-t) ([9]; po, 10.4 mg/kg): 60.3 µM·h
Cmax ([9]; po, 10.4 mg/kg): 24800 nM
Tmax ([9]; po, 10.4 mg/kg): 30 min
AUC(0-t) ([9]; po, 20.8 mg/kg): 78.4 µM·h
Tmax ([9]; po, 20.8 mg/kg): 30 min
concentration at 12 h ([9]; po, 20.8 mg/kg): 1800 nM
mice that died in the treated arm (Toxicity): 5 of 24
specificity for Aurora kinase A inhibition versus Aurora kinase B (Aurora kinase A): 200 fold
average trough concentrations [10]: exceeded 1 μM
